Results: article PMC9942236 (Science translational medicine, 2023)

Columns and labels:
[1] = tested on: MGG8 orthotopic brain tumors; test: Orthotopic MGG8 GSC mouse model: tumor growth and survival; format: in vivo; details: MGG8-bearing mice; YTX-7739 30 mg/kg, TMZ 5mg/kg, IP
Summary of the method: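 Fluc-expressing MGG8 GSCs (1–5 × 10⁴) implanted into left forebrain of male/female athymic nude mice; treatment began once tumors bioluminescence-detected (D-luciferin 150 mg/kg IP). Groups (n=8): vehicle (0.5% methylcellulose + 0.2% Tween80 in saline), test compound 30 mg/kg, TMZ 5 mg/kg (in 5% dextrose), or combination, IP. Tumor growth by bioluminescence; Kaplan-Meier survival, two-sided log-rank test; study ended at six months.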

M120 = test: Short-term cell viability of recurrent GSC line M120; format: cell-based, human; details: YTX-7739 at 10 μM, TMZ 50–100μM
[2] = tested on: 83 GSC orthotopic brain tumors; test: Orthotopic 83 GSC mouse model: tumor growth and survival; format: in vivo; details: 83-bearing mice; YTX-7739 30mg/kg, TMZ 10mg/kg, IP
HA-Ras cells = test: Cell viability of transformed astrocytes expressing HRAS G12V; format: cell-based, human; details: read-out: EC50 (cell viability), 1% serum, 96h
Summary of the method: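 Human astrocytes immortalized with E6/E7/hTERT and transformed by HRAS G12V expression were treated with test compound in 1% serum for 96 h, then viability was measured. At least three independent biological replicates; experiments repeated at least three times; mean ± SD.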

| Compound | survival [1] [days] | survival percentage at six months after tumor implantation [1] [%] | short-term cell viability (M120) | median survival [2] [days] | tumor growth [2] | EC50 (HA-Ras cells) [nM] |
| --- | --- | --- | --- | --- | --- | --- |
| Cn1nnc2c(C(N)=O)ncn2c1=O [TMZ, Temozolomide] | 106.5 | 25 | ineffective | 32 | initially delayed tumor growth | – |
| Cc1nnc(-c2ccc(N3CCC(Oc4cc(F)ccc4Cl)CC3)nn2)o1 [CAY10566] | – | – | – | – | – | 18.6 |
